This note sets out measurements from ChEMBL document CHEMBL3352339, “Implications of N-capped urea/thiourea and C-capped 3-(1-piperazinyl)-1,2-benzisothiazole with bridging Gly-Val/Phe-Gly-Val-Pro as therapeutic targets” (Eur J Med Chem, 2014).

Structures are written as SMILES. Values after ≈ are worked out from the molar mass of the structure shown. Starred links: 1 amine or outer side, 2 acyl side, 3 side chain; linkers in the order of their positions; H or OH if unused. Residues, ends and D or L forms follow the SMILES beside them. *: point of attachment. Thiocarbamoyl(4-MeOPh) = COc1ccc(NC(=S)*)cc1; Thiocarbamoyl(N-2-FPh) = Fc1ccccc1NC(=S)*; X1 = c1ccc2c(N3CCN(*)CC3)nsc2c1; NH(2-F-phenyl) = Fc1ccccc1N*; X4 = COc1cccc(NC(=S)*)c1; CO = O=C([*:1])[*:2]

The subject of data set [1] is Xanthomonas oryzae. In words: Antibacterial activity against Xanthomonas oryzae at 50 ug/mL incubated for 24 hrs by agar well diffusion method. The format is functional. Conditions: read-out: IZ. A general note: Agar diffusion results depend on both activity and mobility in agar.
The test system of data set [2] is Staphylococcus. The data set is described as follows: Antibacterial activity against Coagulase positive Staphylococcus at 50 ug/mL incubated for 24 hrs by agar well diffusion method. The format is functional. Conditions: read-out: IZ. Put shortly: (§1)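 Agar well diffusion against the bacterial isolate, with streptomycin as the reference drug. Read-out is the average diameter (mm) of the growth-inhibition zone around the well.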

In data set [3] the test system is Fusarium verticillioides. The data set is described as follows: Antifungal activity against Fusarium moniliforme incubated for 48 to 72 hrs by agar microdilution method. The format is functional. Put shortly:
(§2)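 MIC by microdilution against the fungal strain, limited to compounds showing significant zones in the diffusion assay. Bavistin was used as the reference.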

Data set [4] relates to Fusarium oxysporum. The data set is described as follows: Antifungal activity against Fusarium oxysporum incubated for 48 to 72 hrs by agar microdilution method. The format is functional. In a few lines:
as §2

In data set [5] the target is Urease (Canavalia ensiformis, UniProt P07374). In words: Inhibition of jack bean urease assessed as reduction in ammonia production incubated at 30 degC for 15 mins by indophenol method. Put shortly: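 Inhibition of jack bean urease, with thiourea as the reference standard. IC50 values are the average of triplicate runs.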
Sequence of Urease (P07374 whole entry): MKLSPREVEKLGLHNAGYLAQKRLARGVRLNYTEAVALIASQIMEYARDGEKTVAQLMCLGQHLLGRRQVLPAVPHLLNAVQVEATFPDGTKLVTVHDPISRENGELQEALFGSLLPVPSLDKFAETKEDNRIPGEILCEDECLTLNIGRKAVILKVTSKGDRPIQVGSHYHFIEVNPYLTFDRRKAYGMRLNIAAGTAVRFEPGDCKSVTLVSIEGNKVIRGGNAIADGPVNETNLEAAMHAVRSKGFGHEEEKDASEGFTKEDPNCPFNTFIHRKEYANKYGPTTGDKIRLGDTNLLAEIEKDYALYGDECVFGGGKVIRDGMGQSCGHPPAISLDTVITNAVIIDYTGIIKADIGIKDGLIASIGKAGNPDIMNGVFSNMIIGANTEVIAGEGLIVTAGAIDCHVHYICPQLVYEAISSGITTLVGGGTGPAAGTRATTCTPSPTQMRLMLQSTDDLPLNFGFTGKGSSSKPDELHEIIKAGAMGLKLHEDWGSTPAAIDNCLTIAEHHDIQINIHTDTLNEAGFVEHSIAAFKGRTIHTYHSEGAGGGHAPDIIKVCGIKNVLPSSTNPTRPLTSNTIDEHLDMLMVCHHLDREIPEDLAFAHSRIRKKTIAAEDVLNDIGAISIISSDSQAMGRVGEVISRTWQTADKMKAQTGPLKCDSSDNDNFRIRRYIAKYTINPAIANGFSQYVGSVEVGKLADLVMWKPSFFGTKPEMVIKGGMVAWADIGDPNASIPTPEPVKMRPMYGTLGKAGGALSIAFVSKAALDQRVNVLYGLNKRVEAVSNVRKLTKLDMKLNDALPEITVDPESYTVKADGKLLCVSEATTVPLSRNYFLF
The test system of data set [6] is Aspergillus flavus. The data set is described as follows: Antifungal activity against Aspergillus flavus incubated for 48 to 72 hrs by agar microdilution method. The format is functional. Put shortly: as §2
Data set [7] has as its system Aspergillus flavus. The data set is described as follows: Antifungal activity against Aspergillus flavus at 50 ug/mL incubated for 3 days by agar well diffusion method. The class given is functional. Conditions: 72 h, read-out: IZ. In a few lines: (§3)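 Fungal growth inhibition measured by agar well diffusion, with bavistin as the reference. Records the mean inhibition-zone diameter (mm) around each well.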

Data set [8] deals with Aspergillus niger. In words: Antifungal activity against Aspergillus niger incubated for 48 to 72 hrs by agar microdilution method. The format is functional. Put shortly:
as §2

Data set [9] has as its system Klebsiella pneumoniae. The data set is described as follows: Antibacterial activity against Klebsiella pneumoniae incubated for 24 hrs by agar microdilution method. The class given is functional.
A short description of data set [10]: Antiglycation activity using bovine serum albumin incubated at 37 degC for 7 days by spectrofluorimetry. The class given is physicochemical. Put shortly: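 Glycation of bovine serum albumin, with rutin as the reference standard. IC50 values are averages of triplicate runs.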
Data set [11] can be described thus: Inhibition of sheep stomach parietal cells gastric H+/K+-ATPase activity assessed as reduction in inorganic phosphorus production by Fiske Subbarow's method. The format is tissue-based, Ovis aries. Conditions: read-out: IC50. In a few lines:
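Inhibition of purified H+/K+-ATPase, with omeprazole as the reference. IC50 is the mean of triplicate runs.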

The subject of data set [12] is Aspergillus niger. In words: Antifungal activity against Aspergillus niger at 50 ug/mL incubated for 3 days by agar well diffusion method. The class given is functional. Conditions: 72 h, read-out: IZ. Put shortly:
as §3

In data set [13] the test system is Escherichia coli. The data set is described as follows: Antibacterial activity against Escherichia coli at 50 ug/mL incubated for 24 hrs by agar well diffusion method. Conditions: read-out: IZ. The format is functional. In a few lines: as §1
For data set [14], the system named is Escherichia coli. In words: Antibacterial activity against Escherichia coli incubated for 24 hrs by agar microdilution method. The format is functional.
The test system of data set [15] is Staphylococcus. In words: Antibacterial activity against Coagulase positive Staphylococcus incubated for 24 hrs by agar microdilution method. The class given is functional.
Data set [16] deals with Fusarium verticillioides. The data set is described as follows: Antifungal activity against Fusarium moniliforme at 50 ug/mL incubated for 3 days by agar well diffusion method. The class given is functional. Conditions: 72 h, read-out: IZ. Put shortly:
as §3

Data set [17] relates to Fusarium oxysporum. In words: Antifungal activity against Fusarium oxysporum at 50 ug/mL incubated for 3 days by agar well diffusion method. The class given is functional. Conditions: 72 h, read-out: IZ. Put shortly:
as §3

Regarding `CC(C)[C@H](NC(=O)CNC(=S)Nc1ccccc1F)C(=O)NCC(=O)N[C@H](C(=O)N1CCC[C@H]1C(=O)N1CCN(c2nsc3ccccc23)CC1)C(C)C` ({Thiocarbamoyl(N-2-FPh)}-GVGVP-X1), the zone of inhibition at 50 µg/mL in [1] amounted to 24 mm; in [2], 27 mm; in data set [7] it was 29 mm; in data set [12] it was 30 mm; in data set [13] it was 27 mm; in data set [16], 31 mm. In data set [17], the zone of inhibition at 50 µg/mL turned out to be 30 mm. Also, the MIC in [3] stood at 13 µg/mL (≈ 16.6 µM); in [4] it was 15.2 µg/mL (≈ 19.5 µM); in data set [6] it was 16.5 µg/mL (≈ 21.1 µM); in data set [8] it was 15.2 µg/mL (≈ 19.5 µM); in [9] it was 16 µg/mL (≈ 20.5 µM); in data set [14], 14.2 µg/mL (≈ 18.2 µM). This compound also yielded an MIC in data set [15] of 15.5 µg/mL (≈ 19.8 µM). Also, the IC50 in data set [5] is 40 µM; in [10], 50 µM; in data set [11] it was 92 µM.

Take `COC(=O)Nc1nc2ccccc2[nH]1` [CARBENDAZIM]: the MIC was determined as 20 µg/mL (≈ 105 µM) in [3], 24 µg/mL (≈ 126 µM) in data set [4], 24 µg/mL (≈ 126 µM) in data set [6] and 22 µg/mL (≈ 115 µM) in data set [8]. Besides, the zone of inhibition at 50 µg/mL was 13 mm in data set [7], 14 mm in data set [12], 15 mm in data set [16] and 13 mm in data set [17].

For `CC(C)[C@H](NC(=O)CNC(=O)[C@H](Cc1ccccc1)NC(=O)CNC(=O)Nc1ccccc1F)C(=O)N1CCC[C@H]1C(=O)N1CCN(c2nsc3ccccc23)CC1` ({NH(2-F-phenyl)-CO}-GFGVP-X1), the zone of inhibition at 50 µg/mL stood at 28 mm in data set [1]; 29 mm in data set [2]; 28 mm in data set [7]; 29 mm in data set [12]; 30 mm in data set [13]; 26 mm in [16]. Further, the zone of inhibition at 50 µg/mL in data set [17] is 29 mm. Besides, the MIC is 10 µg/mL (≈ 12.3 µM) in data set [3]; 14 µg/mL (≈ 17.2 µM) in data set [4]; 14.2 µg/mL (≈ 17.5 µM) in [6]; 14 µg/mL (≈ 17.2 µM) in [8]; 12.2 µg/mL (≈ 15 µM) in data set [9]; 12.8 µg/mL (≈ 15.7 µM) in [14]. Moreover, in data set [15], 12.2 µg/mL (≈ 15 µM) was the least that counted as inhibitory (MIC). Also, the values for the IC50 in data set [5], in data set [10] and in data set [11] were 41 µM, 53 µM and 110 µM, respectively.

`COc1ccc(NC(=S)NCC(=O)N[C@H](C(=O)NCC(=O)N[C@H](C(=O)N2CCC[C@H]2C(=O)N2CCN(c3nsc4ccccc34)CC2)C(C)C)C(C)C)cc1` ({Thiocarbamoyl(4-MeOPh)}-GVGVP-X1): the zone of inhibition at 50 µg/mL in [1] came out at 25 mm; in data set [2], 24 mm; in data set [7] it was 25 mm; in [12], 24 mm; in data set [13], 24 mm; in data set [16], 26 mm. In addition, the zone of inhibition at 50 µg/mL in data set [17] was found to be 26 mm. The IC50 in [5] was 18 µM; in data set [10] it was 18 µM; in data set [11], 32 µM.

In the case of `COc1cccc(NC(=S)NCC(=O)N[C@@H](Cc2ccccc2)C(=O)NCC(=O)N[C@H](C(=O)N2CCC[C@H]2C(=O)N2CCN(c3nsc4ccccc34)CC2)C(C)C)c1` (X4-GFGVP-X1), the zone of inhibition at 50 µg/mL in data set [1] was determined as 19 mm; in data set [2] it was 20 mm; in [7], 23 mm; in [12], 24 mm; in data set [13], 21 mm; in data set [16], 24 mm. For the same compound, the zone of inhibition at 50 µg/mL in data set [17] worked out at 23 mm. The figures for the IC50 in [5], in data set [10] and in data set [11] were 19 µM, 20 µM and 38 µM, respectively.

By MIC is commonly meant the lowest concentration that inhibits growth of the organism. Low values mean inhibition by little substance, high ones a need for much substance. Broadly, the IC50 is the concentration that inhibits the measured activity by half.
